From PubChem BioAssay
Pemphigus Ab inh: inhibitors of pemphigus antibody binding to DSG3, primary screen, biochemical, bead-based, flow cytometry, scFv-GFP | DSG3-coupled beads, scFv-anti-DSG3-GFP binding; active compounds read low | 310,000 compounds, 0.48% hits | binding (percent of control), % at 10 µM;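 active means binding more than 3 SD below its plate's average and above zero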;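 further: hits lower antibody fragment binding to DSG3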
PolyA inh: polyadenylation inhibitors in yeast reporter cells, primary screen, luminescence, S. cerevisiae | S. cerevisiae SKY197-pL101 polyadenylation reporter, beta-gal luminescence; efflux-impaired pdr1/pdr3 knockout yeast; score 100 = 6 SD above DMSO | activity score, % at 12 µM | 300,000 compounds, 0.02% hits;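 active means lowest replicate activity score at least 50, where 100 means six control SD above control mean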;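 further: yeast exposed to compound for 9 h at 30 °C; higher score means more reporter readthrough which indicates perturbed polyadenylation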
Arr AP2 block: inhibitors of beta-arrestin/AP2 binding, primary screen, biochemical, GPCR trafficking, flow cytometry; FITC-arrestin peptide / GST-AP2 beads; AP2 beta2 appendage carries R879A mutation; 340,000 compounds, 0.31% hits; inhibition, % at 10 µM; AID 504490, 2011; beta-arrestin 1 C-terminal peptide binding to AP2 beta2-adaptin appendage (human);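 active means inhibition above a set limit, near 3 SD of compounds lacking own fluorescence, cut at about 54% in these data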;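 further: plate controls were DMSO wells for no effect and 5 µM unlabelled arrestin peptide for full effect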
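system = GST-tagged AP2 beta2-adaptin appendage (R879A) on 4 µm glutathione beads | reagent = FITC-labelled arrestin peptide probe, 50 nM final | schedule = compound with beads 12 min RT, then probe 1 h RT | signal = HyperCyt-sampled flow cytometry, FL1 channel, ex 488/em 535 nm | read-out = percent response from loss of bead-bound FITC fluorescence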
NALP1 yeast inh: NALP1 inflammasome inhibitors in reconstituted yeast, colorimetric, S. cerevisiae, triplicate retest; S. cerevisiae NALP1/ASC/caspase-1 growth, X-gal OD620, 72 h; inhibition, % at 10 µM; 280,000 compounds, 0.61% hits; AID 2071, 2009; in the data active means inhibition mostly above about 24%, no sharp cut-off; inactive means mostly below about 32%
NALP3 yeast inh: NALP3 inflammasome inhibitors in reconstituted yeast, primary screen, luminescence, uHTS | 330,000 compounds, 0.39% hits | Yeast reconstituted NLRP3/ASC/caspase-1, beta-gal luminescence, 24 h | inhibition, % at 10 µM;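 active means inhibition of 50% or more; inactive means inhibition below 50%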;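 further: plate controls were induced DMSO wells for no effect and uninduced yeast grown without galactose for full effect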
ALR H2O2 inh: inhibitors of human ALR sulfhydryl oxidase, primary screen, biochemical, H2O2 detection, HRP-luminol luminescence, single point. FAD-linked sulfhydryl oxidase ALR (Homo sapiens), P55789. purified ALR, DTT oxidation. inhibition, % (concentration not given with the values). 290,000 compounds, 3.8% hits. AID 485317, 2010;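 active means mean replicate inhibition above about 79%, with every replicate also reaching it, limit read from the data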
Target sequence (P55789 whole entry, looked up): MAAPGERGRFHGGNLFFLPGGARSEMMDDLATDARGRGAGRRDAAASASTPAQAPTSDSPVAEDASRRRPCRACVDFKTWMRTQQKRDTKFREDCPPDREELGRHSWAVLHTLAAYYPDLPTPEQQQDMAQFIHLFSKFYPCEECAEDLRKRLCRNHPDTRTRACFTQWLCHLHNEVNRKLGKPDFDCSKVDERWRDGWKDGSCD
Active calls of the source: *; / = not tested or not shown. Most compounds without a hit are left out; they make up all but 4.6% or so of the library.

SMILES | Pemphigus Ab inh | PolyA inh | Arr AP2 block | NALP1 yeast inh | NALP3 yeast inh | ALR H2O2 inh
Cc1ccc(S(=O)(=O)NCC(=O)OC(C)C(=O)NC(=O)NC2CCCCC2)cc1C (configuration not stated) | 96 | / | 14 | / | 9 | /
Cc1ccc(O)c(C2=NCCNC(C(F)(F)F)=C2)c1 | 105 | -5 | -2 | 16 | -3 | 91*
CC(=O)Nc1ccc(NC(=O)CSCCc2ccccn2)cc1 | 103 | 2 | -5 | 2 | 8 | 11
N#CC1=C(N)NC(SCc2ccc(Br)cc2)=C(C#N)C12CCCCC2 | / | 0 | -5 | 4 | 20 | -20
O=C(O)c1ccc(Sc2nnc(-c3cccc(Br)c3)o2)c([N+](=O)[O-])c1 | 103 | 7 | 0 | 4 | 2 | 99*
O=C(O)CCN1C(=O)/C(=C2\C(=O)N(Cc3ccccc3Cl)c3ccccc32)SC1=S | 93 | -11 | 10 | -5 | 21 | -12
CCCC(=O)n1nc(-c2ccc(C)cc2)nc1NCc1ccco1 | 108 | -3 | 5 | 8 | 5 | 90*
COc1ccc(Cl)cc1NC(=O)Nc1cnccn1 | 108 | -12 | -2 | 10 | 50 | -4
Cc1ccc(NC(=O)CS(=O)Cc2nc(-c3ccc(C)cc3)oc2C)cc1 (configuration not stated) | 98 | -5 | 14 | 6 | 9 | 99*
O=C(CSc1nnc(-c2ccco2)o1)c1ccc[nH]1 | 88 | 4 | -16 | 5 | 3 | 98*
CC(=O)Nc1ccc(S(=O)(=O)N2CCC3(CC2)CC(=O)c2ccccc2O3)cc1 | 95 | 15 | 0 | / | 13 | -2
Cc1oc(-c2ccc(Cl)cc2)nc1CN1CCCC(C(=O)NCCCN2CCCC2=O)C1 (configuration not stated) | 108 | / | -2 | 0 | 21 | 4
CCOC(=O)N1CCC(NC(=O)c2cc(-c3ccc(F)cc3)[nH]c2C)CC1 | 103 | -10 | 3 | 8 | 5 | 98*
S=c1[nH]nc(-c2ccc(Cl)cc2)n1-c1ccc2c(c1)OCCO2 | 80 | 6 | 11 | 19 | 26 | 57
O=C(NNC(=O)c1ccccc1OCc1ccccc1Cl)c1csc(N2CCOCC2)n1 | 107 | -22 | 4 | 1 | 23 | -2
Cc1ccc(-n2sc3cc(F)ccc3c2=O)c(C)c1 | 63* | / | / | / | / | /
CC(C)C1Cc2c(sc3ncnc(NN)c23)CO1 (configuration not stated) | 133 | 7 | 1 | 8 | 11 | -2
O=C(CSc1nccc(=O)[nH]1)N1CCN(c2ccccc2)CC1 | 99 | 11 | 36 | 11 | 15 | 92*
Cc1nc2ccccc2n1CC(=O)c1ccc(O)c(O)c1 | 102 | / | 14 | / | 26 | 98*
Cc1ccccc1Nc1c(N)c(=O)oc2ccccc12 | / | 5 | 4 | 23 | 1 | 99*
COc1cc2ccccc2cc1C(=O)N/N=C/c1cccs1 | 93 | / | / | / | / | /
O=[N+]([O-])c1cccc(CN2C[C@@]34C=C[C@@H](C[C@@H]3S2(=O)=O)O4)c1 | 107 | -14 | -6 | -4 | 19 | 96*
CCOC(=O)CSc1nc2nc(Cl)c(Cl)nc2[nH]1 | 105 | / | / | / | / | /
Cc1ccc(CSc2nnc(Nc3ccc(C)cc3)s2)cc1 | 67* | 4 | 10 | 6 | -4 | 0
CCN1C(=O)[C@H]2[C@@H](c3ccc(C)cc3)N[C@]3(CCCN(Cc4ccc(Cl)cc4)C3=O)[C@H]2C1=O | 108 | / | / | / | / | /
CC(C)c1ccccc1OCC(=O)NN1C(=O)c2ccccc2C1=O | 96 | -26 | 4 | 42* | -1 | -2
COc1ccc(C(=O)OCC(=O)NC2CC2)cc1F | 101 | / | -8 | / | 4 | -3
